# Assay results from ChEMBL document CHEMBL1127645, “Synthesis, structure-activity relationships, and pharmacological evaluation of a series of fluorinated 3-benzyl-5-indolecarboxamides: identification of 4-[[5-[((2R)-2-methyl-4,4,4-trifluorobutyl)carbamoyl]-1-methyl indol- 3-yl]methyl]-3-methoxy-N-[(2-methylphenyl)sulfonyl]benzamide, a potent, …” (J Med Chem, 1994).
# What was measured:
# [1] = target: T1, Cysteinyl leukotriene receptor 1 (Cavia porcellus) (UniProt Q2NNR5); assay: Effective dose for the inhibition of percent protection from LTD4-induced dyspnea in a conscious guinea pig administered through oral route; type: functional
# T1 sequence (whole entry): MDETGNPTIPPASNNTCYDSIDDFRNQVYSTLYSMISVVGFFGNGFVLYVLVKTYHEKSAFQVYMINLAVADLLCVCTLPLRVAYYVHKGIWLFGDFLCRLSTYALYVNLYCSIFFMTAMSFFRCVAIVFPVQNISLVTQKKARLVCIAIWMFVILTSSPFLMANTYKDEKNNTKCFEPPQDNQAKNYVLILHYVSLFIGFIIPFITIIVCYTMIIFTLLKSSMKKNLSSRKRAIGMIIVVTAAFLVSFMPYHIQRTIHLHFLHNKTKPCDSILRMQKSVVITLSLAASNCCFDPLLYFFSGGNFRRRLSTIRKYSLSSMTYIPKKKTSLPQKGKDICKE
# How it was run: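 Conscious guinea pig dyspnea model with LTD4 challenge; percent protection from dyspnea plotted against dose (oral or intravenous). ED50 obtained by regression using at least three doses from the linear portion of the dose-response curve; SEM for percent protection was generally ≤25% at each dose.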
# [2] = target: T1, Cysteinyl leukotriene receptor 1 (Cavia porcellus); assay: Binding constant in guinea pig tracheal spirals with LTE4; type: tissue-based; conditions: Trachea
# How it was run: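 Guinea pig tracheal spirals contracted with LTE4 as agonist. Antagonist KB derived from concentration-response curves and reported as -log(KB) (pKB); n = number of concentration-response curves.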
# [3] = target: T2, Cysteinyl leukotriene receptor 1 (Cavia porcellus, UniProt Q2NNR5); assay: Inhibition constant for displacement of [3H]LTD4 on guinea pig lung parenchymal membranes; type: tissue-based, Lung parenchyma
# T2 sequence (Q2NNR5 whole entry): T1 sequence (whole entry)
# How it was run: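 Guinea pig lung parenchymal membranes; competitive displacement of [3H]LTD4. Ki taken as mean of two experiments, each run in duplicate on separate membrane batches.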
# [4] = Partition coefficient (logP); conditions: octanol/water
# Cavia porcellus = assay: ED50 (p.o.) / ED50 (i.v.) ratio of the compound; type: functional
# How it was run: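 Ratio of oral ED50 to intravenous ED50 from the conscious guinea pig LTD4-induced dyspnea model, used as an index of oral bioavailability.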
# [5] = system: Cysteinyl leukotriene receptor (Cavia porcellus); assay: Inhibition of percent protection from LTD4-induced dyspnea in a conscious guinea pig administered intravenously
# [6] = Compound was evaluated for the clearance in rat; type: ADME, organism-based; conditions: in vivo
# [7] = Bioavailability in guinea pig; type: ADME, organism-based, Cavia porcellus; conditions: in vivo
# [8] = Clearance in guinea pig; type: ADME, organism-based, Cavia porcellus; conditions: in vivo
# [9] = Compound was evaluated for the oral bioavailability in rat; type: ADME, organism-based; conditions: in vivo, read-out: Bioavailabiility
SMILES,pKB [2],Ki [3] [nM],other results
CCC(CNC(=O)c1ccc2c(c1)c(Cc1ccc(C(=O)NS(=O)(=O)c3ccccc3C)cc1OC)cn2CC)C(F)(F)F (stereo not drawn),9,5.3,
COc1cc(C(=O)O)ccc1Cc1cn(C)c2ccc(C(=O)NCC(C)CC(F)(F)F)cc12 (stereo not drawn),,,logP [4]: 5.12
CCn1cc(Cc2ccc(C(=O)NS(=O)(=O)c3ccccc3C)cc2OC)c2cc(C(=O)NCC(C)CC(F)(F)F)ccc21 (stereo not drawn),10.1,0.38,ED50 [1]: 1.42 µmol/kg; Ratio (Cavia porcellus): 129; ED50 [5]: 0.011 µmol/kg
COc1cc(C(=O)NS(=O)(=O)c2ccccc2C)ccc1Cc1cn(C)c2ccc(C(=O)NCC(C)(C)CC(F)(F)F)cc12,8.9,2.2,
COc1cc(C(=O)NS(=O)(=O)c2ccccc2C)ccc1Cc1cn(C)c2ccc(C(=O)NCC3(CC(F)(F)F)CC3)cc12,,4.6,
COc1cc(C(=O)NS(=O)(=O)c2ccccc2Cl)ccc1Cn1ccc2ccc(C(=O)NCC(C)CC(F)(F)F)cc21 (stereo not drawn),8.9,4.2,
COc1cc(C(=O)NS(=O)(=O)c2ccccc2C)ccc1Cc1cn(C)c2ccc(C(=O)NC/C(C)=C\C(F)(F)F)cc12,,2.1,
CCC(CC)CNC(=O)c1ccc2c(c1)c(Cc1ccc(C(=O)O)cc1OC)cn2C,,,logP [4]: 5.42
COc1cc(C(=O)NS(=O)(=O)c2ccccc2Cl)ccc1Cc1cn(C)c2ccc(C(=O)NCC(C)CC(F)(F)F)cc12 (stereo not drawn),9.7,0.57,ED50 [1]: 2.5 µmol/kg; Ratio (Cavia porcellus): 110; ED50 [5]: 0.024 µmol/kg
COc1cc(C(=O)NS(=O)(=O)c2ccccc2C)ccc1Cc1cn(C)c2ccc(C(=O)NCC(C)CC(F)(F)F)cc12 (stereo not drawn),9.93,0.57,clearance [6]: 1.83 mL/min/kg; bioavailability [7]: 12%; clearance [8]: 12.3 mL/min/kg; logP [4]: 6.18; ED50 [1]: 1.44 µmol/kg; Ratio (Cavia porcellus): 40; bioavailability [9]: 33%; ED50 [5]: 0.036 µmol/kg
CCC(C)CNC(=O)c1ccc2c(c1)c(Cc1ccc(C(=O)O)cc1OC)cn2C (stereo not drawn),,,logP [4]: 4.86

# Now from value to compound, other results behind:
pKB [2],Ki [3] [nM],SMILES,other results
9.3,2.4,CCC(CNC(=O)c1ccc2c(c1)c(Cc1ccc(C(=O)NS(=O)(=O)c3ccccc3Br)cc1OC)cn2C)CC(F)(F)F (stereo not drawn),ED50 [1]: 2.5 µmol/kg
8.8,5,CCCCC(CNC(=O)c1ccc2c(c1)c(Cc1ccc(C(=O)NS(=O)(=O)c3ccccc3C)cc1OC)cn2C)C(F)(F)F (stereo not drawn),
,3.8,C=C(CNC(=O)c1ccc2c(c1)c(Cc1ccc(C(=O)NS(=O)(=O)c3ccccc3C)cc1OC)cn2C)CC(F)(F)F,
,1.7,CCCn1cc(Cc2ccc(C(=O)NS(=O)(=O)c3ccccc3C)cc2OC)c2cc(C(=O)NCC(C)CC(F)(F)F)ccc21 (stereo not drawn),
